Legend:
BT-549 = assay: Cytotoxicity against human BT549 cells; type: functional
T47D = assay: Cytotoxicity against human T47D cells; type: functional
HL-60 = assay: Cytotoxicity against human HL60 cells after 72 hrs by MTT assay; type: functional, cell-based; details: HL-60, 72 h
Method in brief: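 HL-60 leukemia cells kept in RPMI 1640 with 10% fetal bovine serum, L-glutamine, 100 units/mL penicillin and 100 μg/mL streptomycin. Cells at 3 × 10^4 cells/mL exposed continuously to compound for 72 h. Growth read by MTT reduction. IC50 (50% inhibition) calculated from each compound's dose–response curve.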

CCRF-CEM = assay: Cytotoxicity against human CCRF-CEM cells; type: functional
K562 = assay: Cytotoxicity against human K562 cells; type: functional
MOLT-4 = assay: Cytotoxicity against human MOLT4 cells; type: functional
[1] = Cytotoxicity against human […] cells; type: functional
SR = assay: Cytotoxicity against human SR cells; type: functional
A549 = assay: Cytotoxicity against human A549 cells; type: functional
EKVX = assay: Cytotoxicity against human EKVX cells; type: functional
HOP-62 = assay: Cytotoxicity against human HOP62 cells; type: functional
HOP-92 = assay: Cytotoxicity against human HOP92 cells; type: functional
NCI-H23 = assay: Cytotoxicity against human NCI-H23 cells; type: functional
NCI-H322M = assay: Cytotoxicity against human NCI-H322M cells; type: functional
NCI-H460 = assay: Cytotoxicity against human NCI-H460 cells; type: functional
NCI-H522 = assay: Cytotoxicity against human NCI-H522 cells; type: functional
COLO 205 = assay: Cytotoxicity against human COLO205 cells; type: functional
HCC 2998 = assay: Cytotoxicity against human HCC2998 cells; type: functional
HCT-116 = assay: Cytotoxicity against human HCT116 cells; type: functional
HCT-15 = assay: Cytotoxicity against human HCT15 cells; type: functional
HT-29 = assay: Cytotoxicity against human HT-29 cells; type: functional
KM12 = assay: Cytotoxicity against human KM12 cells; type: functional
SW-620 = assay: Cytotoxicity against human SW620 cells; type: functional
SF-268 = assay: Cytotoxicity against human SF268 cells; type: functional
SF-295 = assay: Cytotoxicity against human SF295 cells; type: functional
SF-539 = assay: Cytotoxicity against human SF539 cells; type: functional
SNB-19 = assay: Cytotoxicity against human SNB19 cells; type: functional
SNB-75 = assay: Cytotoxicity against human SNB75 cells; type: functional
U-251 = assay: Cytotoxicity against human U251 cells; type: functional
LOX IMVI = assay: Cytotoxicity against human LOXIMVI cells; type: functional
[2] = read-out: pLC50 (the source's name) (converted)

Work on `COc1ccc(C(=O)O[C@H]2[C@H](O[C@@H]3[C@@H](OC(C)=O)[C@H](O[C@H]4C[C@H]5[C@@H]6CC=C7C[C@@H](O)CC[C@]7(C)[C@H]6CC[C@]5(C)[C@@]4(O)[C@H](C)C(=O)CCC(C)C)OC[C@@H]3O)OC[C@@H](O)[C@@H]2O)cc1` yielded a CC50 (BT-549; [2]) of 4570 nM, a TGI (BT-549; read-out: pTGI (converted)) of 1700 nM and a GI50 (T47D) of 5.13 nM. For the same compound, the CC50 (T47D; [2]) was 7760 nM, the TGI (T47D; read-out: pTGI (converted)) was 1510 nM and the GI50 (HL-60) was 0.0347 nM. It also gave an IC50 (HL-60) of 0.25 nM, a TGI (HL-60; read-out: pTGI (converted)) of 182 nM and a GI50 (CCRF-CEM) of 0.1 nM. For the same compound, the CC50 (CCRF-CEM; [2]) was 1200 nM, the TGI (CCRF-CEM; read-out: pTGI (converted)) was 7.08 nM and the GI50 (K562) was 0.219 nM. The CC50 (K562; [2]) was 10000 nM, the TGI (K562; read-out: pTGI (converted)) was 14.1 nM and the GI50 (MOLT-4) was 0.0977 nM. The CC50 (MOLT-4; [2]) was 457 nM, the TGI (MOLT-4; read-out: pTGI (converted)) was 11 nM and the GI50 [1] was 0.038 nM. It also gave a CC50 [1, 2] of 2090 nM, a TGI ([1]; read-out: pTGI (converted)) of 0.219 nM and a GI50 (SR) of 0.12 nM. It also gave a CC50 (SR; [2]) of 6310 nM, a TGI (SR; read-out: pTGI (converted)) of 129 nM and a GI50 (A549) of 0.457 nM. It also gave a CC50 (A549; [2]) of 8130 nM, a TGI (A549; read-out: pTGI (converted)) of 2090 nM and a GI50 (EKVX) of 0.182 nM. It also gave a CC50 (EKVX; [2]) of 6610 nM, a TGI (EKVX; read-out: pTGI (converted)) of 550 nM and a GI50 (HOP-62) of 0.159 nM. For the same compound, the CC50 (HOP-62; [2]) was 129 nM, the TGI (HOP-62; read-out: pTGI (converted)) was 2 nM and the GI50 (HOP-92) was 1.1 nM. For the same compound, the CC50 (HOP-92; [2]) was 3020 nM, the TGI (HOP-92; read-out: pTGI (converted)) was 32.4 nM and the GI50 (NCI-H23) was 0.363 nM. The CC50 (NCI-H23; [2]) was 1290 nM, the TGI (NCI-H23; read-out: pTGI (converted)) was 110 nM and the GI50 (NCI-H322M) was 26.9 nM. The CC50 (NCI-H322M; [2]) was 5010 nM, the TGI (NCI-H322M; read-out: pTGI (converted)) was 1290 nM and the GI50 (NCI-H460) was 0.159 nM. The CC50 (NCI-H460; [2]) was 2190 nM, the TGI (NCI-H460; read-out: pTGI (converted)) was 33.9 nM and the GI50 (NCI-H522) was 0.363 nM. For the same compound, the CC50 (NCI-H522; [2]) was 324 nM, the TGI (NCI-H522; read-out: pTGI (converted)) was 5.37 nM and the GI50 (COLO 205) was 1 nM. It also gave a CC50 (COLO 205; [2]) of 288 nM, a TGI (COLO 205; read-out: pTGI (converted)) of 1.58 nM and a GI50 (HCC 2998) of 30.2 nM. It also gave a CC50 (HCC 2998; [2]) of 4370 nM, a TGI (HCC 2998; read-out: pTGI (converted)) of 1910 nM and a GI50 (HCT-116) of 0.38 nM. It also gave a CC50 (HCT-116; [2]) of 1290 nM, a TGI (HCT-116; read-out: pTGI (converted)) of 191 nM and a GI50 (HCT-15) of 11 nM. The CC50 (HCT-15; [2]) was 692 nM, the TGI (HCT-15; read-out: pTGI (converted)) was 95.5 nM and the GI50 (HT-29) was 0.363 nM. It also gave a CC50 (HT-29; [2]) of 3720 nM, a TGI (HT-29; read-out: pTGI (converted)) of 302 nM and a GI50 (KM12) of 0.407 nM. For the same compound, the CC50 (KM12; [2]) was 1100 nM, the TGI (KM12; read-out: pTGI (converted)) was 39.8 nM and the GI50 (SW-620) was 0.129 nM. The CC50 (SW-620; [2]) was 21.9 nM, the TGI (SW-620; read-out: pTGI (converted)) was 0.549 nM and the GI50 (SF-268) was 2.4 nM. For the same compound, the CC50 (SF-268; [2]) was 7410 nM, the TGI (SF-268; read-out: pTGI (converted)) was 851 nM and the GI50 (SF-295) was 0.0479 nM. The CC50 (SF-295; [2]) was 30.2 nM, the TGI (SF-295; read-out: pTGI (converted)) was 2.29 nM and the GI50 (SF-539) was 0.1 nM. It also gave a CC50 (SF-539; [2]) of 182 nM, a TGI (SF-539; read-out: pTGI (converted)) of 4.47 nM and a GI50 (SNB-19) of 12.9 nM. It also gave a CC50 (SNB-19; [2]) of 2880 nM, a TGI (SNB-19; read-out: pTGI (converted)) of 331 nM and a GI50 (SNB-75) of 0.0417 nM. For the same compound, the CC50 (SNB-75; [2]) was 3020 nM, the TGI (SNB-75; read-out: pTGI (converted)) was 3.24 nM and the GI50 (U-251) was 0.0257 nM. For the same compound, the CC50 (U-251; [2]) was 2510 nM, the TGI (U-251; read-out: pTGI (converted)) was 51.3 nM and the GI50 (LOX IMVI) was 0.251 nM. The CC50 (LOX IMVI; [2]) was 91.2 nM and the TGI (LOX IMVI; read-out: pTGI (converted)) was 2.29 nM.
